pIC50: −log10 of the molar value. The source made the active and inactive calls.
Experiments:
[1] = target: T1, Histone deacetylase-like amidohydrolase (Alcaligenes sp. (strain DSM 11172) (Bordetella sp. (strain FB188))) (UniProt Q70I53); experiment: Inhibition of Bordetella sp. (strain FB188) N-terminus His-tagged HDAH expressed in Escherichia coli BL21 (DE3) up to 100 uM; conditions: Alcaligenaceae bacterium FB188
T1 sequence (whole entry): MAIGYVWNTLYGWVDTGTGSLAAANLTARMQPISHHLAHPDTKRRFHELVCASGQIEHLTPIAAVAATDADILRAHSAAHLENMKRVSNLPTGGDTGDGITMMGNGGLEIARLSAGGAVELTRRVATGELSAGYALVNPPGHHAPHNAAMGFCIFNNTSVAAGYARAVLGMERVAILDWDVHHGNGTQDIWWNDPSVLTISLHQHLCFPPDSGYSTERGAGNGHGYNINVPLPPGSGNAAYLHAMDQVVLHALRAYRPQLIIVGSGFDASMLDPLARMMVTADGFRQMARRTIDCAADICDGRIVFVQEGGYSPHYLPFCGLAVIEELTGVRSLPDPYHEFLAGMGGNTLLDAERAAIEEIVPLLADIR
Summary of the method: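 Recombinant N-terminal His6-tagged HDAH from Bordetella strain FB188, expressed in E. coli BL21, purified on zinc-loaded His-Trap column, eluted with 500 mM imidazole, dialyzed into assay buffer (>98% pure by SDS-PAGE). Tested directly against compounds; thiols generated in situ from disulfides with TCEP.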

[2] = target: T2, Protein deacetylase HDAC6 (Homo sapiens, UniProt Q9UBN7); experiment: Inhibition of human recombinant HDAC6 using Boc-lys(Ac)-AMC as substrate preincubated for 20 mins with substrate measured after 60 mins by fluorescence analysis
T2 sequence (Q9UBN7 whole entry): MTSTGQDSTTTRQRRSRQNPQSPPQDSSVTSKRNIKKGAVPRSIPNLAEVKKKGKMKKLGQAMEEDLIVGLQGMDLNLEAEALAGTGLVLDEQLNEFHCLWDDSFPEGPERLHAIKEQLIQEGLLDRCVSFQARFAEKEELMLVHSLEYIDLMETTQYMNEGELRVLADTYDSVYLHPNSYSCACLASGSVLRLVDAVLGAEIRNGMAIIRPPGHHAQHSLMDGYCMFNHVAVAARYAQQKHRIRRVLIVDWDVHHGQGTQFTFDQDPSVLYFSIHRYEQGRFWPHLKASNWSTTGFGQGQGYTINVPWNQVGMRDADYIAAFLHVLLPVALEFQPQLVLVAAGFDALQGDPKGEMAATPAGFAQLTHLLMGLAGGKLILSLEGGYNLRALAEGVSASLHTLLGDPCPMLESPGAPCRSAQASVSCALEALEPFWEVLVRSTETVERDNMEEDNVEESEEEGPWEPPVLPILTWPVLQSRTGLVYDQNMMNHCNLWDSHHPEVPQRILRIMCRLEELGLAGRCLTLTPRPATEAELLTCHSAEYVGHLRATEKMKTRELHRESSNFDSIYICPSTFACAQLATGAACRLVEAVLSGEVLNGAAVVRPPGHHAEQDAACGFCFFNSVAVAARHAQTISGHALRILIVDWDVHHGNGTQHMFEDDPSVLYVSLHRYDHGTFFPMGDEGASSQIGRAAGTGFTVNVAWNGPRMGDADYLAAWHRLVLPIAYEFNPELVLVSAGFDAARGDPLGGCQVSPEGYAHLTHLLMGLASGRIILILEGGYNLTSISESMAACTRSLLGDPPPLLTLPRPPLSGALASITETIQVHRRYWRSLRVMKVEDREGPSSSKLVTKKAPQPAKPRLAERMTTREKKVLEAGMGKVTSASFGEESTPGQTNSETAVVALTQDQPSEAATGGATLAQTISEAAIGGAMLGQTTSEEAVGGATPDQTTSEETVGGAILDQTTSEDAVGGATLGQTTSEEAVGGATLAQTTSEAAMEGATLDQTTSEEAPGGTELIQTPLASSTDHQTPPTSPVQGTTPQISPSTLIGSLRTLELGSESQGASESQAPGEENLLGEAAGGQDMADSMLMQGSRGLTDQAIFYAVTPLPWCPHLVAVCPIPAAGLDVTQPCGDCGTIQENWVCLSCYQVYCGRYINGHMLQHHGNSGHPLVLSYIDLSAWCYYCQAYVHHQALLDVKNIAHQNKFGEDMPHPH

[3] = target: DNA (cytosine-5)-methyltransferase 1 (Homo sapiens, UniProt P26358); experiment: Inhibition of full length N-terminal His6-tagged human DNMT1 at 120 uM after 1 hr by fluorescence analysis
Summary of the method: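 Baculovirus-expressed DNMT1 (80 nM final) with SAM (10 μM final) and hemimethylated hairpin oligo (125 nM final) in MOPS buffer pH 6.5 with 1 mM DTT, 1 h room temperature. Stopped with Gla1 plus 125 μM SAH, developed 7 h; fluorescence Ex 485/Em 520 nm. Thiols made in situ by TCEP reduction; no SAM as full-inhibition control.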

Histone deacetylase 1 = Histone deacetylase 1 (Homo sapiens, UniProt Q13547); experiment: Inhibition of human recombinant HDAC1 using Boc-lys(Ac)-AMC as substrate preincubated for 20 mins with substrate measured after 60 mins by fluorescence analysis
A549 = experiment: Growth inhibition of human A549 cells after 96 hrs by sulphorhodamine B assay; assay type: functional; conditions: A549, 96 h
Summary of the method: (§1)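 SRB growth assay; MCF7 and WI38 seeded 4000 cells/well, A549 2000 cells/well, attached overnight, then exposed to freshly made drug solutions (0.1 to 50 μM) for 96 h. Fixed with cold 10% TCA, stained with 0.4% SRB; absorbance at 540 nm as percent of untreated control, IC50 from mean absorbance.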

MCF7 = experiment: Growth inhibition of human MCF7 cells after 96 hrs by sulphorhodamine B assay; assay type: functional; conditions: MCF7, 96 h; summary of the method: as §1

Chain of Histone deacetylase 1 (Q13547 whole entry): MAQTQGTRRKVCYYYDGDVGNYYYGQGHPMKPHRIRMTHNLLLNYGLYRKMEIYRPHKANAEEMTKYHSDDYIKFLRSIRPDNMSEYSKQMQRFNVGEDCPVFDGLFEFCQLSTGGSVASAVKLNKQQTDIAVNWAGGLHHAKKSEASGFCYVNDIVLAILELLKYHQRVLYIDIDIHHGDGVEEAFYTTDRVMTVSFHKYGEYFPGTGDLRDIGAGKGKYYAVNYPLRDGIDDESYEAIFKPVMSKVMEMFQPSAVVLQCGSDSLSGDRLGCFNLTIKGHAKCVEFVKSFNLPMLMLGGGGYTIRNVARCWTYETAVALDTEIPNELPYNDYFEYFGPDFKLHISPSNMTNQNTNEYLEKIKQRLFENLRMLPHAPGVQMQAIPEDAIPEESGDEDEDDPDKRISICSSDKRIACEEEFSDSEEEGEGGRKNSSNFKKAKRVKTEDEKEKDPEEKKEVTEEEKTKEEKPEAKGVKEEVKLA
Chain of DNA (cytosine-5)-methyltransferase 1 (P26358 whole entry): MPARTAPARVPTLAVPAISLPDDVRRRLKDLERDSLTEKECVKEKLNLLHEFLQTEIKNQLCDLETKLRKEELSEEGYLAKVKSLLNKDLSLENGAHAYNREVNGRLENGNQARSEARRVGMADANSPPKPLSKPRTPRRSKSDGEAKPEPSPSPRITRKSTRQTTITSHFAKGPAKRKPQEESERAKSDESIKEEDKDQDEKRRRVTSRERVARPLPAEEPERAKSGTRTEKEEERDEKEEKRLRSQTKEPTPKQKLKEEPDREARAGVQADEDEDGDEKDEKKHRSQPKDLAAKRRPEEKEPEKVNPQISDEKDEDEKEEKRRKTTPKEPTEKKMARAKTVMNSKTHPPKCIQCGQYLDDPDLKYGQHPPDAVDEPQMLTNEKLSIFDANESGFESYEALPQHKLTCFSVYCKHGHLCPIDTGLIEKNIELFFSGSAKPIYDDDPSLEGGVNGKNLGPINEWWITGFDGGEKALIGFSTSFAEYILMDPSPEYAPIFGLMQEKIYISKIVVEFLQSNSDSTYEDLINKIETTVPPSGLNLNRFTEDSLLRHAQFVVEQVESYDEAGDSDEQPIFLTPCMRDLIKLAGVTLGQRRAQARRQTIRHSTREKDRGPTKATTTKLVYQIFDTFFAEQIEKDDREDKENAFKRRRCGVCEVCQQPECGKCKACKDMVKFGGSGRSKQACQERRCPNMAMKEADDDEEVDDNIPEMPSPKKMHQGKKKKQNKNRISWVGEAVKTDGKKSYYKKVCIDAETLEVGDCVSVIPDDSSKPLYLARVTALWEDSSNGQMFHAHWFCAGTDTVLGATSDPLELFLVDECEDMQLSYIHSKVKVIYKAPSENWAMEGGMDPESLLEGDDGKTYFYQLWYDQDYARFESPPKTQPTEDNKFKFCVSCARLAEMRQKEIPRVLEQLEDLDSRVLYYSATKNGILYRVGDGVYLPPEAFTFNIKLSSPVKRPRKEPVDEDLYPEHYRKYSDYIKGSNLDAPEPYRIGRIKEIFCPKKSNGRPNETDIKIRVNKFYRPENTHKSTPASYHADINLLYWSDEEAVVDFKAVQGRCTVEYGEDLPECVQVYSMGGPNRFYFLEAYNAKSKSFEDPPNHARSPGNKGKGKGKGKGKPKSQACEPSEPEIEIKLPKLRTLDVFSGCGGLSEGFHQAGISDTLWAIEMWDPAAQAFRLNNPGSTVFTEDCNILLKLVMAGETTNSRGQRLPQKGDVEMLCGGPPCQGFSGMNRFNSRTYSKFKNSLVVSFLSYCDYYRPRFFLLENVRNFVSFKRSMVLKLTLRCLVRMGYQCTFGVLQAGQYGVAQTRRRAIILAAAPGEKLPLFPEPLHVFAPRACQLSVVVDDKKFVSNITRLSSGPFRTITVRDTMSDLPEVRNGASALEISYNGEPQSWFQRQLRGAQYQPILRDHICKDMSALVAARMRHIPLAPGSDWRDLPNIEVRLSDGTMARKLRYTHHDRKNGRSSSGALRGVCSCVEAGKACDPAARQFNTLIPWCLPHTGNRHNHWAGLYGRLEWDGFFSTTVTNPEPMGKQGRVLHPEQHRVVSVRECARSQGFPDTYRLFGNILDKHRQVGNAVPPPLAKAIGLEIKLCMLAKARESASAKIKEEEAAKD

Compound	inhibition [1]	pIC50 [2]	inhibition [3]	pIC50 (Histone deacetylase 1)	GI50 (A549) [nM]	GI50 (MCF7) [nM]
O=C(NCCSSCCNC(=O)/C(Cc1cccc([N+](=O)[O-])c1)=N/O)/C(Cc1cccc([N+](=O)[O-])c1)=N/O	inactive	–	–	–	–	–
O=C(NCCSSCCNC(=O)/C(Cc1ccc(O)cc1)=N/O)/C(Cc1ccc(O)cc1)=N/O	inactive	–	–	–	–	–
CN(C)c1ccc(C/C(=N\O)C(=O)NCCS)cc1	inactive	5.64	inactive	9.00	–	–
CN(C)c1ccc(C/C(=N\O)C(=O)NCCSSCCNC(=O)/C(Cc2ccc(N(C)C)cc2)=N/O)cc1	inactive	–	–	–	–	–
O=C(CCc1ccc(O)c(Br)c1)NCCSSCCNC(=O)CCc1ccc(O)c(Br)c1	inactive	4.69	–	< 4.30	–	–
CSc1ccc(C/C(=N\O)C(=O)NCCS)cc1Br	inactive	6.72	inactive	9.32	–	–
COc1ccc(C/C(=N\O)C(=O)NCCSC)cc1Br	–	< 4.30	–	4.63	–	–
O=C(NCCSSCCNC(=O)/C(Cc1cc(Br)c(O)c(Br)c1)=N/O)/C(Cc1cc(Br)c(O)c(Br)c1)=N/O	inactive	–	–	–	–	–
CN(C)c1ccc(C/C(=N\O)C(=O)NCCS)cc1Br	inactive	6.15	inactive	8.40	–	–
CO/N=C(\Cc1ccc(OC)c(Br)c1)C(=O)NCCSSCCNC(=O)/C(Cc1ccc(OC)c(Br)c1)=N/OC	inactive	< 4.30	–	6.66	–	–
CSCCNC(=O)C(=O)Cc1ccc(O)c(Br)c1	inactive	4.52	–	5.14	> 50000	18300
N/N=C(\Cc1ccc(O)c(Br)c1)C(=O)NCCSSCCNC(=O)/C(Cc1ccc(O)c(Br)c1)=N/N	inactive	5.30	–	5.21	18800	3810
CSc1ccc(C/C(=N\O)C(=O)NCCS)cc1	inactive	5.89	inactive	8.70	–	–
O=C(NCCS)/C(Cc1cc(Br)cc([N+](=O)[O-])c1)=N/O	inactive	6.13	inactive	8.30	–	–
O=C(NCCSSCCNC(=O)/C(Cc1ccc(F)cc1)=N/O)/C(Cc1ccc(F)cc1)=N/O	inactive	–	–	–	–	–
CSc1ccc(C/C(=N\O)C(=O)NCCSSCCNC(=O)/C(Cc2ccc(SC)c(Br)c2)=N/O)cc1Br	inactive	–	–	–	–	–
COc1ccc(C/C(=N\O)C(=O)NCCSSCCNC(=O)/C(Cc2ccc(OC)c(Br)c2)=N/O)cc1Br	–	5.70	–	7.37	–	–
COc1ccc(C/C(=N\O)C(=O)NCCSSCCNC(=O)/C(Cc2ccc(OC)c(I)c2)=N/O)cc1I	inactive	–	–	–	–	–
COc1ccc(CC(=O)C(=O)NCCS)cc1Br	inactive	6.60	–	5.96	–	–
CO/N=C(\Cc1ccc(OC)c(Br)c1)C(=O)NCCS	inactive	5.57	inactive	7.82	–	–
COc1ccc(C/C(=N\N)C(=O)NCCSC)cc1Br	inactive	< 4.30	–	4.90	–	–

Compound	inhibition [1]	pIC50 [2]	inhibition [3]	pIC50 (Histone deacetylase 1)	GI50 (A549) [nM]	GI50 (MCF7) [nM]
COc1cc(C/C(=N\O)C(=O)NCCSSCCNC(=O)/C(Cc2ccc(SC)c(OC)c2)=N/O)ccc1SC	inactive	–	–	–	–	–
COc1ccc(C/C(=N\O)C(=O)NCCSSCCNC(=O)/C(Cc2ccc(OC)c(OC)c2)=N/O)cc1OC	inactive	–	–	–	–	–
O=C(NCCS)/C(Cc1ccc(F)cc1)=N/O	inactive	5.54	inactive	8.15	–	–
COc1ccc(C/C(=N\N)C(=O)NCCS)cc1Br	inactive	6.49	–	8.22	–	–
CN(C)c1ccc(C/C(=N\O)C(=O)NCCSSCCNC(=O)/C(Cc2ccc(N(C)C)c(Br)c2)=N/O)cc1Br	inactive	–	–	–	–	–
CO/N=C(\Cc1ccc(OC)c(Br)c1)C(=O)NCCSC	inactive	< 4.30	–	< 4.30	–	–
COc1cc(C/C(=N\O)C(=O)NCCS)cc(I)c1OC	inactive	6.57	inactive	9.00	–	–
COc1ccc(C/C(=N\O)C(=O)NCCS)cc1I	inactive	6.62	inactive	9.00	–	–
O=C(NCCS)/C(Cc1cc(Br)c(O)c(Br)c1)=N/O	inactive	6.10	inactive	9.70	–	–
O=C(NCCCCCCNC(=O)/C(Cc1ccc(O)c(Br)c1)=N/O)/C(Cc1ccc(O)c(Br)c1)=N/O	inactive	–	inactive	–	–	–
COc1cc(C/C(=N\O)C(=O)NCCSSCCNC(=O)/C(Cc2cc(I)c(OC)c(OC)c2)=N/O)cc(I)c1OC	inactive	–	–	–	–	–
CSc1ccc(C/C(=N\O)C(=O)NCCSSCCNC(=O)/C(Cc2ccc(SC)cc2)=N/O)cc1	inactive	–	–	–	–	–
O=C(NCCCSCCNC(=O)/C(Cc1ccc(O)c(Br)c1)=N/O)/C(Cc1ccc(O)c(Br)c1)=N/O	inactive	–	inactive	–	–	–
O=C(NCCS)/C(Cc1ccc(O)cc1)=N/O	inactive	5.77	inactive	8.40	–	–
COc1ccc(CC(=O)C(=O)NCCSSCCNC(=O)C(=O)Cc2ccc(OC)c(Br)c2)cc1Br	inactive	5.10	–	5.05	–	–
COc1cc(C/C(=N\O)C(=O)NCCS)ccc1SC	inactive	5.85	–	9.22	–	–
COc1ccc(CC(=O)C(=O)NCCSC)cc1Br	inactive	< 4.30	–	< 4.30	–	–
O=C(NCCS)/C(Cc1cccc([N+](=O)[O-])c1)=N/O	inactive	5.92	inactive	9.00	–	–
COc1ccc(C/C(=N\N)C(=O)NCCSSCCNC(=O)/C(Cc2ccc(OC)c(Br)c2)=N/N)cc1Br	inactive	< 4.30	–	5.52	–	–
O=C(NCCSSCCNC(=O)/C(Cc1cc(Br)cc([N+](=O)[O-])c1)=N/O)/C(Cc1cc(Br)cc([N+](=O)[O-])c1)=N/O	inactive	–	–	–	–	–
COc1ccc(C/C(=N\O)C(=O)NCCS)cc1OC	inactive	5.57	inactive	8.52	–	–
